Source: ChEMBL document CHEMBL3817733, “Discovery of a novel small molecule agonist scaffold for the APJ receptor” (Bioorg Med Chem, 2016)
Calls of active or inactive are those of the source. The rule behind the calls is not given here.

Tests used:
Apelin receptor [1] = target: T1, Apelin receptor (Homo sapiens, UniProt P35414); assay: Agonist activity at human APJ receptor expressed in cells c-expressing Galphaq16 assessed as calcium mobilization by FLIPR assay; assay type: functional, cell-based
T1 sequence (P35414 whole entry): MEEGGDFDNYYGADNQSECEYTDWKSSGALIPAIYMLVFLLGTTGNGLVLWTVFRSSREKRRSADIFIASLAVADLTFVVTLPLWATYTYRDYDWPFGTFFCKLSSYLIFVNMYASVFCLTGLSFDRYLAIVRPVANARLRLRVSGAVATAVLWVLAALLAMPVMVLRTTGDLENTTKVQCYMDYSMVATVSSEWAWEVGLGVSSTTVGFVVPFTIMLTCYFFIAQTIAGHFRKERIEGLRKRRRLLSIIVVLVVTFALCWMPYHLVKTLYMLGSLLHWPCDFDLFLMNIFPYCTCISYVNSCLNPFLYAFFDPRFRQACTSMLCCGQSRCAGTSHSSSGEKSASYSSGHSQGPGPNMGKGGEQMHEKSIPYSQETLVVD
How it was run: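 Human APJ-Gαq16 stable cells lifted non-enzymatically, plated 30,000/well, grown 24 h at 37 C to confluence. Loaded with Calcium 5 dye in HBSS with 20 mM HEPES, 1% BSA, 10 µM probenecid, 1 h at 37 C. FLIPR Tetra read ~17 sec baseline, then added agonist at 10x; pyr-apelin-13 as reference.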

Apelin receptor [2] = target: T1, Apelin receptor; assay: Displacement of [125I]-apelin13 from human APJ receptor expressed in CHOK1 cell membranes after 2 hrs by scintillation counting; parameters: species or system CHO-K1
[3] = target: Neurotensin receptor type 1 (Rattus norvegicus) (UniProt P20789); assay: Agonist activity at rat NTS1 receptor expressed in CHOK1 cells assessed as calcium mobilization by FLIPR assay; assay type: functional, cell-based; conditions: CHO-K1
Neurotensin receptor type 1 (Rattus norvegicus), sequence (P20789 whole entry): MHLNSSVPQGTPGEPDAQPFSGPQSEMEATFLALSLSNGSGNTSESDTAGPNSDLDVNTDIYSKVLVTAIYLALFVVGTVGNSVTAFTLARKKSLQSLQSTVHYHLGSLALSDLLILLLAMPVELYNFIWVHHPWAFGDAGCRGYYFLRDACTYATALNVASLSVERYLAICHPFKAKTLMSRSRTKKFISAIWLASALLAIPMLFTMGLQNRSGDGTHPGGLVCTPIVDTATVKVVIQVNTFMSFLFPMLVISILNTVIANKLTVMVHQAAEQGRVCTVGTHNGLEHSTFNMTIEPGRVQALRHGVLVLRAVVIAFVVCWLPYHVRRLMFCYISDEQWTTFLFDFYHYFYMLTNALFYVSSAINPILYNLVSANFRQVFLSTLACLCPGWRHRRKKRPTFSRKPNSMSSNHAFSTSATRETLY

[4] = target: T2, Neurotensin receptor type 2 (Rattus norvegicus) (UniProt Q63384); assay: (§1) Partial agonist activity at rat NTS2 receptor expressed in CHOK1 cells assessed as calcium mobilization by FLIPR assay; assay type: functional, cell-based; conditions: CHO-K1
T2 sequence (whole entry): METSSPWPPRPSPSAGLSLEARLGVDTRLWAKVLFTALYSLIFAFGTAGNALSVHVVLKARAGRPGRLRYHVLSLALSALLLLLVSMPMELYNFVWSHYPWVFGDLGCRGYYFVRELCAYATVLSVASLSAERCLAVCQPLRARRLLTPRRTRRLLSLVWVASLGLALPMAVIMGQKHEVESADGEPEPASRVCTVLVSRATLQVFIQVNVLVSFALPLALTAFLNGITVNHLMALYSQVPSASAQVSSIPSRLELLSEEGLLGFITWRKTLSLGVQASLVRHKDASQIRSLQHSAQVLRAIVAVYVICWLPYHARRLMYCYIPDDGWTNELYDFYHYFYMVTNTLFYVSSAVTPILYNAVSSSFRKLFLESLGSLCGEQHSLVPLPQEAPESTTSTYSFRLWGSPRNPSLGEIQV

[5] = target: T3, Neurotensin receptor type 2 (Rattus norvegicus, UniProt Q63384); assay: as §1; assay type: functional, cell-based, CHO-K1
T3 sequence (Q63384 whole entry): T2 sequence (whole entry)

[6] = target: Neurotensin receptor type 1 (Rattus norvegicus) (UniProt P20789); assay: Antagonist activity against rat NTS1 receptor expressed in CHOK1 cells assessed as calcium mobilization by FLIPR assay; assay type: functional, cell-based; conditions: CHO-K1

| Compound | EC50 (Apelin receptor [1]) | other results |
| --- | --- | --- |
| Cc1cc(C(=O)N[C@H](C(=O)O)C2CCCCC2)nn1-c1ccc(F)cc1 | > 30 µM |  |
| COc1cccc(OC)c1-c1cc(C(=O)N[C@@H](CCc2ccccc2)CC(=O)O)nn1-c1ccc(F)cc1 | 3 µM | Ki (Apelin receptor [2]): 3 µM |
| COc1cccc(OC)c1-c1cc(C(=O)N[C@H](C(=O)NCC(=O)O)C2CCCCC2)nn1-c1ccc(F)cc1 | > 30 µM |  |
| COc1cccc(OC)c1-c1cc(C(=O)N[C@@H](CC(C)C)C(=O)O)nn1-c1ccc(F)cc1 | > 30 µM |  |
| COc1cccc(OC)c1-c1cc(C(=O)N[C@@H](CCC2CCCCC2)CC(=O)O)nn1-c1ccc(F)cc1 |  | Activity [3]: inactive; Emax [4]: 23%; EC50 [5]: 3.41 µM; Activity [6]: inactive |
| COc1cccc(OC)c1-c1cc(C(=O)N2CC[C@H](C(=O)O)C2)nn1-c1ccc(F)cc1 | > 30 µM |  |
| COc1cccc(OC)c1-c1cc(C(=O)N[C@@H](CCCCNC(=O)OC(C)(C)C)C(=O)O)nn1-c1ccc(F)cc1 | > 30 µM |  |
| COc1cccc(OC)c1-c1cc(C(=O)NC(CC(=O)O)C2CCCCC2)nn1-c1ccc(F)cc1 (single isomer, unassigned) |  | Activity [3]: inactive; Emax [4]: 57%; Activity [6]: inactive |
| COc1cccc(OC)c1-c1cc(C(=O)N[C@@H](CCC(N)=O)C(=O)O)nn1-c1ccc(F)cc1 | > 30 µM |  |
| COc1cccc(OC)c1-c1cc(C(=O)NC2(C(=O)O)C3CC4CC(C3)CC2C4)nn1-c1ccc(F)cc1 (configuration not stated) | > 30 µM |  |
| COc1cccc(OC)c1-c1cc(C(=O)N[C@H](CC(=O)O)CC(C)C)nn1-c1ccc(F)cc1 | 9.4 µM | Ki (Apelin receptor [2]): 0.6 µM |
| COc1cccc(OC)c1-c1cc(C(=O)Nc2ccccc2C(=O)O)nn1-c1ccc(F)cc1 | > 30 µM |  |
| COc1cccc(OC)c1-c1cc(C(=O)N[C@@H](Cc2ccccc2)C(=O)O)nn1-c1ccc(F)cc1 | > 30 µM |  |
| O=C(N[C@H](C(=O)O)C1CCCCC1)c1cc(-c2ccccc2)n(-c2ccc(F)cc2)n1 | > 30 µM |  |
| COc1cccc(OC)c1-c1cc(C(=O)N[C@H](C(=O)O)c2ccccc2)nn1-c1ccc(F)cc1 | > 30 µM |  |
| COc1cccc(OC)c1-c1cc(C(=O)N[C@@H](CCCCN)C(=O)O)nn1-c1ccc(F)cc1 | > 30 µM |  |

Further lines, with some results ahead:

| EC50 (Apelin receptor [1]) | Compound | other results |
| --- | --- | --- |
| > 30 µM | COC(=O)[C@@H](NC(=O)c1cc(-c2c(OC)cccc2OC)n(-c2ccc(F)cc2)n1)C1CCCCC1 |  |
| > 30 µM | COc1cccc(OC)c1-c1cc(C(=O)N[C@H](C(=O)O)C(C)C)nn1-c1ccc(F)cc1 |  |
| > 30 µM | COc1cccc(OC)c1-c1cc(C(=O)N[C@H](C(N)=O)C2CCCCC2)nn1-c1ccc(F)cc1 |  |
| > 30 µM | COc1cccc(OC)c1-c1cc(C(=O)NCC2CCCCC2)nn1-c1ccc(F)cc1 |  |
| > 30 µM | COC(=O)CNC(=O)[C@@H](NC(=O)c1cc(-c2c(OC)cccc2OC)n(-c2ccc(F)cc2)n1)C1CCCCC1 |  |
| > 30 µM | COc1cccc(OC)c1-c1cc(C(=O)N[C@H](C(=O)O)C2CCCCC2)n(-c2ccc(F)cc2)n1 |  |
| > 30 µM | COc1cccc(OC)c1-c1cc(C(=O)N[C@H](C(=O)N(C)C)C2CCCCC2)nn1-c1ccc(F)cc1 |  |
| > 30 µM | COc1cccc(OC)c1-c1cc(C(=O)N[C@@H](C(=O)O)C2CCCCC2)nn1-c1ccc(F)cc1 |  |
| > 30 µM | COc1cccc(OC)c1-c1cc(C(=O)N[C@H]2CC[C@H](C(=O)O)CC2)nn1-c1ccc(F)cc1 |  |
| > 30 µM | COc1cccc(OC)c1-c1cc(C(=O)N[C@H](C(=O)NO)C2CCCCC2)nn1-c1ccc(F)cc1 |  |
| > 30 µM | COc1cccc(OC)c1-c1cc(C(=O)N[C@H](C(=O)NCc2ccccc2)C2CCCCC2)nn1-c1ccc(F)cc1 |  |
| > 30 µM | COc1cccc(OC)c1-c1cc(C(=O)NC2(C(=O)O)CCCCC2)nn1-c1ccc(F)cc1 |  |
| > 30 µM | COc1cccc(O)c1-c1cc(C(=O)N[C@H](C(=O)O)C2CCCCC2)nn1-c1ccc(F)cc1 |  |
| > 30 µM | O=C(N[C@H](C(=O)O)C1CCCCC1)c1cc(-c2c(O)cccc2O)n(-c2ccc(F)cc2)n1 |  |
